“Also recorded” adds a separate entry of the source.
Key:
[1] = test system: advanced solid tumors; experiment: Tumor response; format: in vivo, human
How it was run: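 Response assessed by RECIST v1.1 using imaging at baseline and every two cycles in patients dosed orally, QD or BID, in 28-day cycles. Response data summarised with descriptive statistics.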

[2] = test system: mammalian target of rapamycin (mTOR); conditions: cited from earlier work
[3] = test system: class III PI3K; conditions: cited from earlier work
[4] = Phase I dose escalation: MTD, DLTs and toxicities; format: in vivo, human
How it was run: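 Open-label, four-centre, 3+3 escalation in metastatic solid-tumour patients. Test compound taken orally from 2 mg, QD (2–96 mg) then BID (48–72 mg), in continuous 4-week cycles after a single-dose run-in with 5–7 day washout. Toxicities graded by CTCAE v4.03. DLTs assessed over run-in plus first cycle. MTD: highest level with ≤1 of 6 patients showing DLT. Descriptive statistics.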

[5] = test system: AKT phosphorylation (pAKT) in platelet-rich plasma (PRP); experiment: AKT phosphorylation in platelet-rich plasma; format: in vivo, human
How it was run: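 Oral single-dose run-in (Cycle 0, Day 1): citrated blood taken pre-dose and at 1, 2, 6, 24, 48 and 72 h, plus pre-dose on Cycle 1, Day 15. Spun 200 × g, 4°C, 15 min; PRP stabilised with phosphatase inhibitor, lysed with PMSF-containing buffer, snap-frozen. Phospho- and total AKT by quantitative electrochemiluminescent assay with recombinant active AKT standard curve per plate and spiked QC samples. p-AKT/total AKT expressed as % change from pre-treatment.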

[6] = test system: human cancer cell lines with alterations in the PI3K pathway; conditions: in vitro; cited from earlier work
[7] = test system: human tumor xenograft models with PIK3CA mutations; conditions: in vivo; cited from earlier work

CS(=O)(=O)N1CCc2c(-c3cnc(N)nc3)nc(N3CCOCC3)nc21 [CH5132799]
Response by GCIG CA125 criteria, patient with PIK3CA H1047R-mutated clear cell ovarian cancer ([1]; 48 mg BID): partial response; also recorded: GCIG CA125 response | Time on study of patient with GCIG CA125 response ([1]; 48 mg BID): 6 cycles | Clinical response, heavily pre-treated patient with triple negative breast cancer (no PIK3CA or AKT mutations) ([1]; 72 mg BID): marked symptomatic and objective improvement in their cutaneous skin lesions | RECIST partial or complete responses ([1]; all patients): no RECIST partial or complete responses | Study participants with best response of stable disease by RECIST ([1]; all patients): 21% | Inhibitory activity against mTOR [2]: no inhibitory activity | Inhibitory activity against class III PI3K [3]: no inhibitory activity | Treatment-related dry skin, number of patients ([4]; 2 mg QD (n=3), grade 1-2): 1 | Treatment-related fatigue, number of patients ([4]; 2 mg QD (n=3), grade 1-2): 2 | Treatment-related nausea, number of patients ([4]; 2 mg QD (n=3), grade 1-2): 1 | Treatment-related nausea, number of patients ([4]; 4 mg QD (n=3), grade 1-2): 1 | Treatment-related rash, number of patients ([4]; 4 mg QD (n=3), grade 1-2): 1 | Treatment-related fatigue, number of patients ([4]; 8 mg QD (n=3), grade 1-2): 1 | Treatment-related rash, number of patients ([4]; 8 mg QD (n=3), grade 1-2): 1 | Treatment-related stomatitis, number of patients ([4]; 8 mg QD (n=3), grade 1-2): 1 | Treatment-related anemia, number of patients ([4]; 8 mg QD (n=3), grade 3-4): 1 | Treatment-related decreased appetite, number of patients ([4]; 16 mg QD (n=3), grade 1-2): 1 | Treatment-related fatigue, number of patients ([4]; 16 mg QD (n=3), grade 1-2): 1 | Treatment-related nausea, number of patients ([4]; 16 mg QD (n=3), grade 1-2): 2 | Treatment-related decreased appetite, number of patients ([4]; 32 mg QD (n=4), grade 1-2): 2 | Treatment-related fatigue, number of patients ([4]; 32 mg QD (n=4), grade 1-2): 1 | Treatment-related nausea, number of patients ([4]; 32 mg QD (n=4), grade 1-2): 1 | Patients with DLT (grade 3 LFT/transaminase elevation) ([4]; 48 mg BID): one of seven | Treatment-related abdominal pain, number of patients ([4]; 48 mg BID (n=7), grade 1-2): 1 | Treatment-related diarrhea, number of patients ([4]; 48 mg BID (n=7), grade 1-2): 4 | Treatment-related dry skin, number of patients ([4]; 48 mg BID (n=7), grade 1-2): 2 | Treatment-related fatigue, number of patients ([4]; 48 mg BID (n=7), grade 1-2): 1 | Treatment-related rash, number of patients ([4]; 48 mg BID (n=7), grade 1-2): 1 | Treatment-related stomatitis, number of patients ([4]; 48 mg BID (n=7), grade 1-2): 3 | Treatment-related anemia, number of patients ([4]; 48 mg BID (n=7), grade 3-4): 1 | Treatment-related hyperglycemia, number of patients ([4]; 48 mg BID (n=7), grade 3-4): 1 | Grade ≥3 gastrointestinal AEs ([4]; 48 mg BID cohort): No grade ≥3 gastrointestinal AEs | Patients with DLTs ([4]; 56 mg BID): Two of five | Treatment-related abdominal pain, number of patients ([4]; 56 mg BID (n=5), grade 1-2): 1 | Treatment-related anemia, number of patients ([4]; 56 mg BID (n=5), grade 1-2): 1 | Treatment-related decreased appetite, number of patients ([4]; 56 mg BID (n=5), grade 1-2): 2 | Treatment-related diarrhea, number of patients ([4]; 56 mg BID (n=5), grade 1-2): 2 | Treatment-related fatigue, number of patients ([4]; 56 mg BID (n=5), grade 1-2): 3 | Treatment-related nausea, number of patients ([4]; 56 mg BID (n=5), grade 1-2): 3 | Treatment-related rash, number of patients ([4]; 56 mg BID (n=5), grade 1-2): 3 | Treatment-related stomatitis, number of patients ([4]; 56 mg BID (n=5), grade 1-2): 4 | Treatment-related vomiting, number of patients ([4]; 56 mg BID (n=5), grade 1-2): 3 | Treatment-related diarrhea, number of patients ([4]; 56 mg BID (n=5), grade 3-4): 2 | Treatment-related hyperglycemia, number of patients ([4]; 56 mg BID (n=5), grade 3-4): 2 | Treatment-related stomatitis, number of patients ([4]; 56 mg BID (n=5), grade 3-4): 1 | Treatment-related abdominal pain, number of patients ([4]; 56 mg QD (n=3), grade 1-2): 1 | Treatment-related diarrhea, number of patients ([4]; 56 mg QD (n=3), grade 1-2): 2 | Treatment-related dry skin, number of patients ([4]; 56 mg QD (n=3), grade 1-2): 1 | Treatment-related nausea, number of patients ([4]; 56 mg QD (n=3), grade 1-2): 1 | Treatment-related rash, number of patients ([4]; 56 mg QD (n=3), grade 1-2): 1 | Patients with DLTs ([4]; 72 mg BID): two of three | Treatment-related anemia, number of patients ([4]; 72 mg BID (n=3), grade 1-2): 1 | Treatment-related decreased appetite, number of patients ([4]; 72 mg BID (n=3), grade 1-2): 2 | Treatment-related diarrhea, number of patients ([4]; 72 mg BID (n=3), grade 1-2): 2 | Treatment-related fatigue, number of patients ([4]; 72 mg BID (n=3), grade 1-2): 1 | Treatment-related nausea, number of patients ([4]; 72 mg BID (n=3), grade 1-2): 1 | Treatment-related stomatitis, number of patients ([4]; 72 mg BID (n=3), grade 1-2): 1 | Treatment-related vomiting, number of patients ([4]; 72 mg BID (n=3), grade 1-2): 1 | Treatment-related abdominal pain, number of patients ([4]; 72 mg BID (n=3), grade 3-4): 1 | Treatment-related fatigue, number of patients ([4]; 72 mg BID (n=3), grade 3-4): 1 | Treatment-related hyperglycemia, number of patients ([4]; 72 mg BID (n=3), grade 3-4): 1 | Treatment-related anemia, number of patients ([4]; 96 mg QD (n=4), grade 1-2): 1 | Treatment-related decreased appetite, number of patients ([4]; 96 mg QD (n=4), grade 1-2): 1 | Treatment-related diarrhea, number of patients ([4]; 96 mg QD (n=4), grade 1-2): 3 | Treatment-related dry skin, number of patients ([4]; 96 mg QD (n=4), grade 1-2): 2 | Treatment-related fatigue, number of patients ([4]; 96 mg QD (n=4), grade 1-2): 1 | Treatment-related nausea, number of patients ([4]; 96 mg QD (n=4), grade 1-2): 2 | Treatment-related rash, number of patients ([4]; 96 mg QD (n=4), grade 1-2): 2 | Treatment-related stomatitis, number of patients ([4]; 96 mg QD (n=4), grade 1-2): 2 | Treatment-related vomiting, number of patients ([4]; 96 mg QD (n=4), grade 1-2): 2 | Treatment-related diarrhea, number of patients ([4]; 96 mg QD (n=4), grade 3-4): 2 | Patients with Grade ≥3 hyperglycemia ([4]; BID dosing schedule): Five | Maximum tolerated dose (MTD) ([4]; BID schedule, oral, 28-day cycles, patients with solid tumors): 48 mg | Recommended phase 2 dose (RP2D) ([4]; BID, oral): 48 mg | DLT ([4]; Cohort 7b, 48 mg BID, N=7, Cycle 1 Day 8): grade 3 elevated LFT at Cycle 1 Day 8 | DLT ([4]; Cohort 8, 72 mg BID, N=3, Cycle 1): grade 3 cerebral encephalopathy; also recorded: grade 3 Fatigue | DLT ([4]; Cohort 9, 56 mg BID, N=5): grade 3 Diarrhea and stomatitis | DLTs ([4]; QD schedule): No DLTs | Maximum tolerated dose (MTD) ([4]; QD schedule, 2-96 mg, oral): not reached at 96 mg | Reversibility of DLTs ([4]; all DLTs): reversible | Grade 4 diarrhea ([4]; all dose levels): no grade 4 diarrhea reported | Patients with grade 3 diarrhea ([4]; all dose levels): Four | Treatment-related abdominal pain, number (%) of patients ([4]; all dose levels, Total (n=38)): 4 (11%) | Treatment-related anemia, number (%) of patients ([4]; all dose levels, Total (n=38)): 5 (13%) | Treatment-related decreased appetite, number (%) of patients ([4]; all dose levels, Total (n=38)): 8 (21%) | Treatment-related diarrhea, number (%) of patients ([4]; all dose levels, Total (n=38)): 13 (34%) | Treatment-related dry skin, number (%) of patients ([4]; all dose levels, Total (n=38)): 6 (16%) | Treatment-related fatigue, number (%) of patients ([4]; all dose levels, Total (n=38)): 11 (29%) | Treatment-related hyperglycemia, number (%) of patients ([4]; all dose levels, Total (n=38)): 5 (13%) | Treatment-related nausea, number (%) of patients ([4]; all dose levels, Total (n=38)): 12 (32%) | Treatment-related rash, number (%) of patients ([4]; all dose levels, Total (n=38)): 9 (24%) | Treatment-related stomatitis, number (%) of patients ([4]; all dose levels, Total (n=38)): 11 (29%) | Treatment-related vomiting, number (%) of patients ([4]; all dose levels, Total (n=38)): 6 (16%) | Patients with DLTs ([4]; all evaluable patients, run-in period and first cycle): five of 38 | Diabetic ketoacidosis ([4]; all patients): No episodes of diabetic ketoacidosis | Drug-related deaths ([4]; all patients): No drug-related deaths | Grade of most drug-related adverse events ([4]; all patients): grade 1/2 | Patients with drug-related diarrhea ([4]; all patients): 34% | Patients with drug-related nausea ([4]; all patients): 32% | Patients with fatigue (most common AEs) ([4]; all patients): 29% | Patients with nausea (most common AEs) ([4]; all patients): 32% | Patients with rash (most common AEs) ([4]; all patients): 24% | Maximal inhibition of p-AKT in PRP compared to baseline ([5]; achieved at dose levels of 32 mg): approximately 50% | Duration of target engagement (reduction in phosphorylation of AKT in PRP) ([5]; after single dose): less than 24 hours | Dose levels at which p-AKT was consistently reduced in PRP ([5]; p-AKT Ser473): 8 to 96 mg | Dose with significant inhibition of PI3K signalling (reduction of AKT phosphorylation) in PRP ([5]; single dose, 2 hrs post-dose): ≥ 32 mg | Antiproliferative effect [6]: strong antiproliferative effect | Antitumor activity [7]: significant antitumor activity

From paper PMC4254850 (Clinical cancer research : an official journal of the …, 2014)
